In brackets after ≈: the same amount, converted by molar mass.
Tests used:
Streptococcus pneumoniae [1] = test: Antibacterial activity against erythromycin-susceptible Streptococcus pneumoniae ATCC 49619 by broth microdilution method; assay type: functional
Summary of the method: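 MIC read by broth microdilution following CLSI guidelines for S. pneumoniae; clarithromycin run alongside as comparator in all assays.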

Streptococcus pneumoniae [2] = test: Antibacterial activity against MLSB-resistant Streptococcus pneumoniae 205 by broth microdilution method; assay type: functional
Summary of the method: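 MIC measured by broth microdilution following CLSI guidelines for S. pneumoniae; erythromycin-susceptible and erythromycin-resistant pneumococcal strains tested, with clarithromycin as comparator in every run.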

Structure (SMILES)	MIC (Streptococcus pneumoniae [1])	MIC (Streptococcus pneumoniae [2])
CCN(CCNC(=O)O[C@H]1[C@H](C)O[C@@H](O[C@H]2[C@H](C)[C@@H](O[C@@H]3O[C@H](C)C[C@H](N(C)C)[C@H]3O)[C@](C)(O)C[C@@H](C)[C@H](N)[C@H](C)CN(C)CCOC(=O)[C@@H]2C)C[C@@]1(C)OC)[C@@H](C)c1ccccc1OC	0.12 mg/L (≈ 0.128 µM)	0.5 mg/L (≈ 0.533 µM)
CO[C@]1(C)C[C@@H](C)[C@H](O)[C@H](C)CN(C)C[C@H](c2ccccc2)OC(=O)[C@H](C)[C@@H](O[C@H]2C[C@@](C)(OC)[C@@H](O)[C@H](C)O2)[C@H](C)[C@H]1O[C@@H]1O[C@H](C)C[C@H](N(C)C)[C@H]1O	0.5 mg/L (≈ 0.64 µM)	> 128 mg/L
CO[C@]1(C)C[C@@H](C)[C@H](O)[C@H](C)CN(C)C[C@H](CCOCc2ccccc2)OC(=O)[C@H](C)[C@@H](O[C@H]2C[C@@](C)(OC)[C@@H](O)[C@H](C)O2)[C@H](C)[C@H]1O[C@@H]1O[C@H](C)C[C@H](N(C)C)[C@H]1O	0.12 mg/L (≈ 0.143 µM)	128 mg/L (≈ 153 µM)
CO[C@]1(C)C[C@@H](C)[C@H](O)[C@H](C)CN(C)CCOC(=O)C(C)C(=O)[C@H](C)[C@H]1O[C@@H]1O[C@H](C)C[C@H](N(C)C)[C@H]1O (mixture of isomers)	> 128 mg/L	> 128 mg/L
CO[C@]1(C)C[C@@H](C)[C@H](O)[C@H](C)CN(C)[C@H](COCc2ccccc2)COC(=O)[C@H](C)[C@@H](O[C@H]2C[C@@](C)(OC)[C@@H](O)[C@H](C)O2)[C@H](C)[C@H]1O[C@@H]1O[C@H](C)C[C@H](N(C)C)[C@H]1O	4 mg/L (≈ 4.85 µM)	64 mg/L (≈ 77.6 µM)
CO[C@]1(C)C[C@@H](C)[C@H](O)[C@H](C)CN(C)[C@@H](CCOCc2ccccc2)COC(=O)[C@H](C)[C@@H](O[C@H]2C[C@@](C)(OC)[C@@H](O)[C@H](C)O2)[C@H](C)[C@H]1O[C@@H]1O[C@H](C)C[C@H](N(C)C)[C@H]1O	1 mg/L (≈ 1.19 µM)	64 mg/L (≈ 76.3 µM)
CO[C@]1(C)C[C@@H](C)[C@H](O)[C@H](C)CN(C)C[C@H](COc2ccc(-c3ccccn3)cc2)OC(=O)[C@H](C)[C@@H](O[C@H]2C[C@@](C)(OC)[C@@H](O)[C@H](C)O2)[C@H](C)[C@H]1O[C@@H]1O[C@H](C)C[C@H](N(C)C)[C@H]1O	0.25 mg/L (≈ 0.281 µM)	16 mg/L (≈ 18 µM)
CO[C@]1(C)C[C@@H](C)[C@H](O)[C@H](C)CN(C)[C@@H](CN)COC(=O)[C@H](C)[C@@H](O[C@H]2C[C@@](C)(OC)[C@@H](O)[C@H](C)O2)[C@H](C)[C@H]1O[C@@H]1O[C@H](C)C[C@H](N(C)C)[C@H]1O	64 mg/L (≈ 87.2 µM)	> 128 mg/L
CO[C@]1(C)C[C@@H](C)[C@H](O)[C@H](C)CN(C)C[C@H](COc2ccc(-c3cccnc3)cc2)OC(=O)[C@H](C)[C@@H](O[C@H]2C[C@@](C)(OC)[C@@H](O)[C@H](C)O2)[C@H](C)[C@H]1O[C@@H]1O[C@H](C)C[C@H](N(C)C)[C@H]1O	0.5 mg/L (≈ 0.563 µM)	64 mg/L (≈ 72.1 µM)
CO[C@]1(C)C[C@@H](C)[C@H](O)[C@H](C)CN(C)C[C@H](COc2ccc(-c3ccccc3)cc2)OC(=O)[C@H](C)[C@@H](O[C@H]2C[C@@](C)(OC)[C@@H](O)[C@H](C)O2)[C@H](C)[C@H]1O[C@@H]1O[C@H](C)C[C@H](N(C)C)[C@H]1O	1 mg/L (≈ 1.13 µM)	8 mg/L (≈ 9.02 µM)
CO[C@]1(C)C[C@@H](C)[C@H](O)[C@H](C)CN(C)C[C@H](COc2cccc(-c3ccccc3)c2)OC(=O)[C@H](C)[C@@H](O[C@H]2C[C@@](C)(OC)[C@@H](O)[C@H](C)O2)[C@H](C)[C@H]1O[C@@H]1O[C@H](C)C[C@H](N(C)C)[C@H]1O	1 mg/L (≈ 1.13 µM)	16 mg/L (≈ 18 µM)
CO[C@]1(C)C[C@@H](C)C(=O)[C@H](C)CN(C)CCOC(=O)[C@H](C)[C@@H](O[C@H]2C[C@@](C)(OC)[C@@H](O)[C@H](C)O2)[C@H](C)[C@H]1O[C@@H]1O[C@H](C)C[C@H](N(C)C)[C@H]1O	32 mg/L (≈ 45.5 µM)	> 128 mg/L
CO[C@]1(C)C[C@@H](C)[C@H](O)[C@H](C)CN(C)C[C@H](COCc2ccccc2)OC(=O)[C@H](C)[C@@H](O[C@H]2C[C@@](C)(OC)[C@@H](O)[C@H](C)O2)[C@H](C)[C@H]1O[C@@H]1O[C@H](C)C[C@H](N(C)C)[C@H]1O	0.06 mg/L (≈ 0.0727 µM)	128 mg/L (≈ 155 µM)
CO[C@]1(C)C[C@@H](C)[C@H](O)[C@H](C)CN(C)C[C@@H](COCc2ccccc2)OC(=O)[C@H](C)[C@@H](O[C@H]2C[C@@](C)(OC)[C@@H](O)[C@H](C)O2)[C@H](C)[C@H]1O[C@@H]1O[C@H](C)C[C@H](N(C)C)[C@H]1O	1 mg/L (≈ 1.21 µM)	64 mg/L (≈ 77.6 µM)
CO[C@]1(C)C[C@@H](C)[C@H](O)[C@H](C)CN(C)[C@@H](COCc2ccccc2)COC(=O)[C@H](C)[C@@H](O[C@H]2C[C@@](C)(OC)[C@@H](O)[C@H](C)O2)[C@H](C)[C@H]1O[C@@H]1O[C@H](C)C[C@H](N(C)C)[C@H]1O	1 mg/L (≈ 1.21 µM)	64 mg/L (≈ 77.6 µM)
CO[C@]1(C)C[C@@H](C)[C@H](O)[C@H](C)CN(C)C[C@H](COc2ccccc2-c2ccccc2)OC(=O)[C@H](C)[C@@H](O[C@H]2C[C@@](C)(OC)[C@@H](O)[C@H](C)O2)[C@H](C)[C@H]1O[C@@H]1O[C@H](C)C[C@H](N(C)C)[C@H]1O	0.5 mg/L (≈ 0.564 µM)	16 mg/L (≈ 18 µM)
CCN(CC)C[C@H]1COC(=O)[C@H](C)[C@@H](O[C@H]2C[C@@](C)(OC)[C@@H](O)[C@H](C)O2)[C@H](C)[C@@H](O[C@@H]2O[C@H](C)C[C@H](N(C)C)[C@H]2O)[C@](C)(OC)C[C@@H](C)[C@H](O)[C@H](C)CN1C	128 mg/L (≈ 162 µM)	> 128 mg/L
CO[C@]1(C)C[C@H](O[C@H]2[C@H](C)[C@@H](O[C@@H]3O[C@H](C)C[C@H](N(C)C)[C@H]3O)[C@](C)(O)C[C@@H](C)[C@H](N)[C@H](C)CN(C)C[C@H](COCc3ccccc3)OC(=O)[C@@H]2C)O[C@@H](C)[C@@H]1O	0.12 mg/L (≈ 0.148 µM)	> 128 mg/L
CC[C@H]1OC(=O)[C@H](C)[C@@H](O[C@H]2C[C@@](C)(OC)[C@@H](O)[C@H](C)O2)[C@H](C)[C@@H](O[C@@H]2O[C@H](C)C[C@H](N(C)C)[C@H]2O)[C@](C)(OC)C[C@@H](C)C(=O)[C@H](C)[C@@H](O)[C@]1(C)O [CLARITHROMYCIN]	0.03 mg/L (≈ 0.0401 µM)	> 128 mg/L
CO[C@]1(C)C[C@H](O[C@H]2[C@H](C)[C@@H](O[C@@H]3O[C@H](C)C[C@H](N(C)C)[C@H]3O)[C@](C)(O)C[C@@H](C)[C@H](N)[C@H](C)CN(C)CCOC(=O)[C@@H]2C)O[C@@H](C)[C@@H]1O	2 mg/L (≈ 2.9 µM)	> 128 mg/L
CCN(CCNC(=O)O[C@H]1[C@H](C)O[C@@H](O[C@H]2[C@H](C)[C@@H](O[C@@H]3O[C@H](C)C[C@H](N(C)C)[C@H]3O)[C@](C)(O)C[C@@H](C)[C@H](N)[C@H](C)CN(C)C[C@H](COCc3ccccc3)OC(=O)[C@@H]2C)C[C@@]1(C)OC)[C@@H](C)c1ccccc1OC	0.12 mg/L (≈ 0.113 µM)	0.25 mg/L (≈ 0.236 µM)
CC[C@H]1OC(=O)[C@H](C)C(=O)[C@H](C)[C@@H](O[C@@H]2O[C@H](C)C[C@H](N(C)C)[C@H]2O)[C@](C)(OC)C[C@@H](C)C(=O)[C@H](C)[C@H]2N(CCCCn3cnc(-c4cccnc4)c3)C(=O)O[C@]12C [TELITHROMYCIN]	4 mg/L (≈ 4.93 µM)	> 128 mg/L
CO[C@]1(C)C[C@@H](C)[C@H](O)[C@H](C)CN(C)C[C@H](COc2ccccc2)OC(=O)[C@H](C)[C@@H](O[C@H]2C[C@@](C)(OC)[C@@H](O)[C@H](C)O2)[C@H](C)[C@H]1O[C@@H]1O[C@H](C)C[C@H](N(C)C)[C@H]1O	0.25 mg/L (≈ 0.308 µM)	32 mg/L (≈ 39.5 µM)
CO[C@]1(C)C[C@@H](C)[C@H](O)[C@H](C)CN(C)CCOC(=O)[C@H](C)[C@@H](O[C@H]2C[C@@](C)(OC)[C@@H](O)[C@H](C)O2)[C@H](C)[C@H]1O[C@@H]1O[C@H](C)C[C@H](N(C)C)[C@H]1O	2 mg/L (≈ 2.84 µM)	> 128 mg/L

Source: ChEMBL document CHEMBL2146424, “Synthesis and structure-activity relationship of a novel class of 15-membered macrolide antibiotics known as '11a-azalides'” (2012)
